3 molecules from ChEMBL document CHEMBL1949512, “RO4383596, an orally active KDR, FGFR, and PDGFR inhibitor: synthesis and biological evaluation” (Bioorg Med Chem, 2005) can be followed below.

The structures appear in SMILES notation.

Broadly, the IC50 is the concentration that gives 50% inhibition.

The target of experiment [1] is Epidermal growth factor receptor (Homo sapiens, UniProt P00533). The experiment is described as follows: Inhibition of human recombinant His-tagged intracellular domain of EGFR using biotin-EEEEYFELV as substrate by HTRF assay.
Sequence of Epidermal growth factor receptor (P00533 whole entry, the tested form may be a part): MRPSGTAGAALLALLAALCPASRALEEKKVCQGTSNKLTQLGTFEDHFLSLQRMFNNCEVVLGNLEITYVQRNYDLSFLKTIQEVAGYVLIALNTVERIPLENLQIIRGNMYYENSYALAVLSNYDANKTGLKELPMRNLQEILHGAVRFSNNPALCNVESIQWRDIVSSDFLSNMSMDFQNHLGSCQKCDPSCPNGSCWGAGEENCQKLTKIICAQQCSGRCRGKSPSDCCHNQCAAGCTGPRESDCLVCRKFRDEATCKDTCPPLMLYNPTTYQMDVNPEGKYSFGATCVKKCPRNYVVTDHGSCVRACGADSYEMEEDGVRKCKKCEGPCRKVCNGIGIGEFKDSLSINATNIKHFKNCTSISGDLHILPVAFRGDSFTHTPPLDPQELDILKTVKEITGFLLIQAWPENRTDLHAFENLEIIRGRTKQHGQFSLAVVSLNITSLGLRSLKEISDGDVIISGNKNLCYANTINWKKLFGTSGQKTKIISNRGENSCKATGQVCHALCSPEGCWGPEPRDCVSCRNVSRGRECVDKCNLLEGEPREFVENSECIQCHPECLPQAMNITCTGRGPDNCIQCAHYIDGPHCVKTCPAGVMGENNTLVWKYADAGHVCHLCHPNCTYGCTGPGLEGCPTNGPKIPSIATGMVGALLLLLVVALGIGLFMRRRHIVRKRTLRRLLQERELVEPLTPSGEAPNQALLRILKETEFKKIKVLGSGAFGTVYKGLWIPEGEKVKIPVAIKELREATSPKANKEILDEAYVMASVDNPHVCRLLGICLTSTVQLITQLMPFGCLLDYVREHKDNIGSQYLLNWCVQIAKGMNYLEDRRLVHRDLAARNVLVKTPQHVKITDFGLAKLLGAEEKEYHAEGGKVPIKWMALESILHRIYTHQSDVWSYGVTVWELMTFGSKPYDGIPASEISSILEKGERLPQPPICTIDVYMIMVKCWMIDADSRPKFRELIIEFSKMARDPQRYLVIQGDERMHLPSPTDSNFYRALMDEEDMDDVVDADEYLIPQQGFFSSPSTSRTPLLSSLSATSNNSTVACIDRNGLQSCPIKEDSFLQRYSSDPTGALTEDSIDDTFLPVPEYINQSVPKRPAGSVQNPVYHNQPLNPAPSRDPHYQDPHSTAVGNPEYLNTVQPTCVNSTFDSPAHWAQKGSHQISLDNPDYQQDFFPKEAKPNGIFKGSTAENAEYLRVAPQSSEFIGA
In experiment [2] the target is Fibroblast growth factor receptor (Homo sapiens, UniProt P22607+P11362+P22455+P21802). The experiment is described as follows: Inhibition of human recombinant GST-tagged intracellular domain of FGFR using biotin-EEEEYFELV as substrate by HTRF assay. Background: TR-FRET usually uses a lanthanide donor and a delayed reading to cut background.
For experiment [3], the target named is Platelet-derived growth factor receptor (Homo sapiens, UniProt P09619+P16234). The experiment is described as follows: Inhibition of human recombinant His-tagged intracellular domain of PDGFR using biotin-EEEEYFELV as substrate by HTRF assay.
Experiment [4] has as its target T1, Vascular endothelial growth factor receptor 2 (Homo sapiens, UniProt P35968). In words: Inhibition of human recombinant EE-tagged intracellular domain of KDR using biotin-EEEEYFELVAKKKK as substrate by HTRF assay.
In experiment [5] the target is T1, Vascular endothelial growth factor receptor 2. The experiment is described as follows: Inhibition of KDR in HUVEC assessed as ERK1/2 phosphorylation by Western blot analysis. The method in brief: (§1)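 HUVECs at passages 2–4 were grown to 70% confluency and serum-starved 18 h in EBM-2 with 1.0% HI-FBS. Compound was added 1 h before 50 ng/mL rhVEGF. Cells were lysed on ice 5 min after stimulation and lysates immunoblotted, with actin used to normalize loading.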
(In general: A western blot detects proteins with antibodies after separation by electrophoresis.)

The target is the same in experiment [6]. The experiment is described as follows: Inhibition of KDR autophosphorylation in HUVEC by Western blot analysis. In outline:
as §1

Experiment [7] has the same target. In words: Inhibition of KDR in HUVEC assessed as AKT phosphorylation by Western blot analysis. The method in brief:
as §1

T1 sequence (P35968 whole entry, the tested form may be a part): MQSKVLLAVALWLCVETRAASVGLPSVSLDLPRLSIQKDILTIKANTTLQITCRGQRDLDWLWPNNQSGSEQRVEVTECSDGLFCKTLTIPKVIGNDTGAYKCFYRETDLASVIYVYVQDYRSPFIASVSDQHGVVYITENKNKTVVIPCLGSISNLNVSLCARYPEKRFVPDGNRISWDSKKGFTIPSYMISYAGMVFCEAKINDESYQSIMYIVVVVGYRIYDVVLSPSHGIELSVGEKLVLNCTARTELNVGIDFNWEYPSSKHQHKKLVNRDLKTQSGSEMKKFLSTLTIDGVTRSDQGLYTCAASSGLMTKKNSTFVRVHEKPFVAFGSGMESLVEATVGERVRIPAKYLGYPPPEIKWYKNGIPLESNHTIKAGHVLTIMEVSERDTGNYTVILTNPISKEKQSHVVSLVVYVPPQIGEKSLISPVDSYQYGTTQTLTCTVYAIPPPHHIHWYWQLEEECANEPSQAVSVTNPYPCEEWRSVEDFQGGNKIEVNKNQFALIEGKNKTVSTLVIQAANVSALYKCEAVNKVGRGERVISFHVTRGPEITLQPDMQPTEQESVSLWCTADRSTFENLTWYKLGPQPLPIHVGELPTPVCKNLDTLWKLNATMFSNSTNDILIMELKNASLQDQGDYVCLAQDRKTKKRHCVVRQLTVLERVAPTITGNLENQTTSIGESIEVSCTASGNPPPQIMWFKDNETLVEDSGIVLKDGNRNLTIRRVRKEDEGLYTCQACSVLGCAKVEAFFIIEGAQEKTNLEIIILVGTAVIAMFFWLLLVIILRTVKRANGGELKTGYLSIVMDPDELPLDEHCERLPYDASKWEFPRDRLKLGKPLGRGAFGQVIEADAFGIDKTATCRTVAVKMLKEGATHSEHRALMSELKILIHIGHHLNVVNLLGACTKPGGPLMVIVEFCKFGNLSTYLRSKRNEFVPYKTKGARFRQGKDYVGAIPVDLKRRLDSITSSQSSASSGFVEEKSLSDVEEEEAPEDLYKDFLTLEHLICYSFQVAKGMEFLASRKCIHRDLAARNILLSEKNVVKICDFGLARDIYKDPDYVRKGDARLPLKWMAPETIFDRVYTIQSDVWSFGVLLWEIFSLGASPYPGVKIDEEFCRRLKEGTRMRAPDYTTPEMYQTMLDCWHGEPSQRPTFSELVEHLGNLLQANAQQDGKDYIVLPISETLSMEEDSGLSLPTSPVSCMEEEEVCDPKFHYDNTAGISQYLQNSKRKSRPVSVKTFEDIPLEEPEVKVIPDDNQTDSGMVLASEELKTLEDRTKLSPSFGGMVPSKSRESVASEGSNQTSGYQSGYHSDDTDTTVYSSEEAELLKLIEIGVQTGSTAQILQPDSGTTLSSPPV

Turning to `COc1ccc(N2Cc3cnc(Nc4ccccc4)nc3N([C@@H]3CC[C@@H](O)C3)C2=O)cc1`, the half-inhibitory concentration (IC50) is 239 nM in experiment [1], 35 nM in experiment [2], 28 nM in experiment [3] and 12 nM in experiment [4].
On to `COc1ccc(N2Cc3cnc(Nc4ccccc4)nc3N([C@H]3CC[C@H](O)C3)C2=O)cc1`, for which the IC50 is 365 nM in experiment [1], 37 nM in experiment [2], 33 nM in experiment [3] and 15 nM in experiment [4].
Turning to `COc1ccc(N2Cc3cnc(Nc4ccccc4)nc3N([C@@H]3CC[C@@H](O)C3)C2=O)cc1` (racemic), the inhibition result in experiment [5], in experiment [6] and in experiment [7] was “Dose-dependent effect” throughout.
